{"source": "ChEMBL document CHEMBL1157311", "about": "“Aurilides B and C, cancer cell toxins from a Papua New Guinea collection of the marine cyanobacterium Lyngbya majuscula” (2006)", "type_in_all_cases": "functional", "key": {"COLO 205": {"tested_on": "COLO 205", "assay": "Growth inhibition of human COLO205 cells"}, "IGROV-1": {"tested_on": "IGROV-1", "assay": "Growth inhibition of human IGROV1 cells"}, "BT-549": {"tested_on": "BT-549", "assay": "Growth inhibition of human BT549 cells"}, "[1]": {"assay": "Growth inhibition of human OVACR4 cells"}, "EKVX": {"tested_on": "EKVX", "assay": "Growth inhibition of human EKVX cells"}, "[2]": {"assay": "Cytotoxicity against mouse Neuro2a cells after 48 hrs by MTT assay", "conditions": "N2a, read-out: LC50 (the source's name)", "outline": "(§1)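 Cells seeded at 6000/well and grown 24 h, then given test chemicals dissolved in DMSO and diluted in serum-free medium (DMSO under 0.5% final). Viability read by MTT reduction after 48 h exposure; LC50 reported. Method follows Alley et al.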"}, "SR": {"tested_on": "SR", "assay": "Growth inhibition of human SR cells"}, "MDA-MB-435": {"tested_on": "MDA-MB-435", "assay": "Growth inhibition of human MDA-MB-435 cells"}, "HCT-116": {"tested_on": "HCT-116", "assay": "Growth inhibition of human HCT116 cells"}, "CAKI-1": {"tested_on": "CAKI-1", "assay": "Growth inhibition of human CAKI1 cells"}, "NCI/ADR-RES": {"tested_on": "NCI/ADR-RES", "assay": "Growth inhibition of human NCI/ADR-RES cells"}, "NCI-H460": {"tested_on": "NCI-H460", "assay": "Cytotoxicity against human NCI-H460 cells after 48 hrs by MTT assay", "conditions": "NCI-H460, 48 h, read-out: LC50 (the source's name)", "outline": "as §1"}, "LOX IMVI": {"tested_on": "LOX IMVI", "assay": "Growth inhibition of human LOX IMVI cells"}, "HOP-62": {"tested_on": "HOP-62", "assay": "Growth inhibition of human HOP62 cells"}, "HCC 2998": {"tested_on": "HCC 2998", "assay": "Growth inhibition of human HCC2998 cells"}, "SN12C": {"tested_on": "SN12C", "assay": "Growth inhibition of human SN12C cells"}, "[3]": {"assay": "Growth inhibition of human OVACR5 cells"}, "A549": {"tested_on": "A549", "assay": "Growth inhibition of human A549 cells"}, "NCI-H322M": {"tested_on": "NCI-H322M", "assay": "Growth inhibition of human NCI-H322M cells"}, "SK-MEL-5": {"tested_on": "SK-MEL-5", "assay": "Growth inhibition of human SK-MEL-5 cells"}, "K562": {"tested_on": "K562", "assay": "Growth inhibition of human K562 cells"}, "TK-10": {"tested_on": "TK-10", "assay": "Growth inhibition of human TK10 cells"}, "PC-3": {"tested_on": "PC-3", "assay": "Growth inhibition of human PC3 cells"}, "[4]": {"assay": "Growth inhibition of human RPMI8266 cells"}, "NCI-H23": {"tested_on": "NCI-H23", "assay": "Growth inhibition of human NCI-H23 cells"}, "UACC-62": {"tested_on": "UACC-62", "assay": "Growth inhibition of human UACC62 cells"}, "HOP-92": {"tested_on": "HOP-92", "assay": "Growth inhibition of human HOP92 cells"}, "UO-31": {"tested_on": "UO-31", "assay": "Growth inhibition of human UO31 cells"}, "NCI-H522": {"tested_on": "NCI-H522", "assay": "Growth inhibition of human NCI-H522 cells"}, "[5]": {"conditions": "read-out: pLC50 (the source's name) (converted)"}}, "data": [{"molecule": "CC/C=C(\\C)[C@H]1OC(=O)[C@H](C)N(C)C(=O)[C@H](C(C)C)NC(=O)CN(C)C(=O)[C@H]([C@H](C)CC)N(C)C(=O)[C@H](C(C)C)NC(=O)[C@@H]([C@@H](C)CC)OC(=O)/C(C)=C/C[C@H](O)[C@@H]1C", "note": "[AURILIDE B]", "values": [{"measurement": "GI50", "setting": "COLO 205", "result": "< 10", "unit": "nM"}, {"measurement": "CC50", "setting": "COLO 205; [5]", "result": "> 100000", "unit": "nM"}, {"measurement": "TGI", "setting": "COLO 205; read-out: pTGI", "result": "> 100000", "unit": "nM"}, {"measurement": "GI50", "setting": "IGROV-1", "result": "< 10", "unit": "nM"}, {"measurement": "CC50", "setting": "IGROV-1; [5]", "result": "> 100000", "unit": "nM"}, {"measurement": "TGI", "setting": "IGROV-1; read-out: pTGI", "result": "< 10", "unit": "nM"}, {"measurement": "GI50", "setting": "BT-549", "result": "< 10", "unit": "nM"}, {"measurement": "GI50", "setting": "[1]", "result": "< 10", "unit": "nM"}, {"measurement": "CC50", "setting": "[1]; [5]", "result": "> 100000", "unit": "nM"}, {"measurement": "TGI", "setting": "[1]; read-out: pTGI", "result": "< 10", "unit": "nM"}, {"measurement": "GI50", "setting": "EKVX", "result": "< 10", "unit": "nM"}, {"measurement": "CC50", "setting": "EKVX; [5]", "result": "< 10", "unit": "nM"}, {"measurement": "TGI", "setting": "EKVX; read-out: pTGI", "result": "< 10", "unit": "nM"}, {"measurement": "CC50", "setting": "[2]", "result": 10, "unit": "nM"}, {"measurement": "GI50", "setting": "SR", "result": "< 10", "unit": "nM"}, {"measurement": "CC50", "setting": "SR; [5]", "result": "< 10", "unit": "nM"}, {"measurement": "TGI", "setting": "SR; read-out: pTGI", "result": "< 10", "unit": "nM"}, {"measurement": "GI50", "setting": "MDA-MB-435", "result": "< 10", "unit": "nM"}, {"measurement": "TGI", "setting": "MDA-MB-435; read-out: pTGI", "result": "< 10", "unit": "nM"}, {"measurement": "GI50", "setting": "HCT-116", "result": "< 10", "unit": "nM"}, {"measurement": "CC50", "setting": "HCT-116; [5]", "result": "< 10", "unit": "nM"}, {"measurement": "TGI", "setting": "HCT-116; read-out: pTGI", "result": "< 10", "unit": "nM"}, {"measurement": "GI50", "setting": "CAKI-1", "result": "< 10", "unit": "nM"}, {"measurement": "TGI", "setting": "CAKI-1; read-out: pTGI", "result": "< 10", "unit": "nM"}, {"measurement": "GI50", "setting": "NCI/ADR-RES", "result": "< 10", "unit": "nM"}, {"measurement": "CC50", "setting": "NCI/ADR-RES; [5]", "result": "< 10", "unit": "nM"}, {"measurement": "TGI", "setting": "NCI/ADR-RES; read-out: pTGI", "result": "< 10", "unit": "nM"}, {"measurement": "CC50", "setting": "NCI-H460", "result": 40, "unit": "nM"}, {"measurement": "GI50", "setting": "LOX IMVI", "result": "< 10", "unit": "nM"}, {"measurement": "GI50", "setting": "HOP-62", "result": "< 10", "unit": "nM"}, {"measurement": "CC50", "setting": "HOP-62; [5]", "result": "< 10", "unit": "nM"}, {"measurement": "TGI", "setting": "HOP-62; read-out: pTGI", "result": "< 10", "unit": "nM"}, {"measurement": "GI50", "setting": "HCC 2998", "result": "< 10", "unit": "nM"}, {"measurement": "CC50", "setting": "HCC 2998; [5]", "result": "< 10", "unit": "nM"}, {"measurement": "TGI", "setting": "HCC 2998; read-out: pTGI", "result": "< 10", "unit": "nM"}, {"measurement": "GI50", "setting": "SN12C", "result": "< 10", "unit": "nM"}, {"measurement": "GI50", "setting": "[3]", "result": "< 10", "unit": "nM"}, {"measurement": "CC50", "setting": "[3]; [5]", "result": "< 10", "unit": "nM"}, {"measurement": "TGI", "setting": "[3]; read-out: pTGI", "result": "< 10", "unit": "nM"}, {"measurement": "GI50", "setting": "A549", "result": "< 10", "unit": "nM"}, {"measurement": "CC50", "setting": "A549; [5]", "result": "< 10", "unit": "nM"}, {"measurement": "TGI", "setting": "A549; read-out: pTGI", "result": "< 10", "unit": "nM"}, {"measurement": "GI50", "setting": "NCI-H322M", "result": "< 10", "unit": "nM"}, {"measurement": "TGI", "setting": "NCI-H322M; read-out: pTGI", "result": "< 10", "unit": "nM"}, {"measurement": "GI50", "setting": "SK-MEL-5", "result": 219, "unit": "nM"}, {"measurement": "CC50", "setting": "SK-MEL-5; [5]", "result": 3020, "unit": "nM"}, {"measurement": "TGI", "setting": "SK-MEL-5; read-out: pTGI (converted)", "result": 490, "unit": "nM"}, {"measurement": "GI50", "setting": "K562", "result": "< 10", "unit": "nM"}, {"measurement": "CC50", "setting": "K562; [5]", "result": 100, "unit": "nM"}, {"measurement": "TGI", "setting": "K562; read-out: pTGI", "result": "< 10", "unit": "nM"}, {"measurement": "GI50", "setting": "TK-10", "result": "< 10", "unit": "nM"}, {"measurement": "CC50", "setting": "TK-10; [5]", "result": "< 10", "unit": "nM"}, {"measurement": "TGI", "setting": "TK-10; read-out: pTGI", "result": "< 10", "unit": "nM"}, {"measurement": "GI50", "setting": "PC-3", "result": "< 10", "unit": "nM"}, {"measurement": "CC50", "setting": "PC-3; [5]", "result": "< 10", "unit": "nM"}, {"measurement": "TGI", "setting": "PC-3; read-out: pTGI", "result": "< 10", "unit": "nM"}, {"measurement": "GI50", "setting": "[4]", "result": "< 10", "unit": "nM"}, {"measurement": "CC50", "setting": "[4]; [5]", "result": "> 100000", "unit": "nM"}, {"measurement": "TGI", "setting": "[4]; read-out: pTGI", "result": "< 10", "unit": "nM"}, {"measurement": "GI50", "setting": "NCI-H23", "result": "< 10", "unit": "nM"}, {"measurement": "CC50", "setting": "NCI-H23; [5]", "result": "< 10", "unit": "nM"}, {"measurement": "TGI", "setting": "NCI-H23; read-out: pTGI", "result": "< 10", "unit": "nM"}, {"measurement": "GI50", "setting": "UACC-62", "result": "< 10", "unit": "nM"}, {"measurement": "TGI", "setting": "UACC-62; read-out: pTGI", "result": "< 10", "unit": "nM"}, {"measurement": "GI50", "setting": "HOP-92", "result": "< 10", "unit": "nM"}, {"measurement": "CC50", "setting": "HOP-92; [5]", "result": 58900, "unit": "nM"}, {"measurement": "TGI", "setting": "HOP-92; read-out: pTGI", "result": "< 10", "unit": "nM"}, {"measurement": "GI50", "setting": "UO-31", "result": "< 10", "unit": "nM"}, {"measurement": "CC50", "setting": "UO-31; [5]", "result": "< 10", "unit": "nM"}, {"measurement": "TGI", "setting": "UO-31; read-out: pTGI", "result": "< 10", "unit": "nM"}, {"measurement": "GI50", "setting": "NCI-H522", "result": "< 10", "unit": "nM"}, {"measurement": "CC50", "setting": "NCI-H522; [5]", "result": "> 100000", "unit": "nM"}]}]}
